Measured values taken from ChEMBL document CHEMBL3853338 (Bioorg Med Chem Lett, 2016).
Active and inactive are the calls of the source. The rule behind the calls is not given here.

Key:
[1] = Drug level in mouse brain assessed as compound level in soluble tissue fraction at 10 uM after 1 hr by LC-MS/MS analysis; assay type: ADME, tissue-based
Procedure, shortened: (§1)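 Compound at 10 µM incubated 1 h at 37 °C with homogenized mouse brain tissue in HBSS (1% final DMSO); after centrifugation, percent of compound in insoluble tissue fraction and soluble supernatant determined by LC–MS/MS.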

[2] = Fraction unbound in mouse brain assessed as compound level in insoluble tissue fraction at 10 uM after 1 hr by LC-MS/MS analysis; assay type: ADME, tissue-based; details: in the assay text read “soluble supernatant fraction” for “insoluble tissue fraction”; procedure, shortened: as §1
[3] = Ratio of AUC in brain to plasma of Sprague-Dawley rat at 10 mg/kg, iv after 30 to 180 mins by LC-MS/MS analysis; assay type: ADME, organism-based; details: read-out: Ratio AUC
Procedure, shortened: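 Male Sprague Dawley rats (n = 3 per time point) dosed IV at 10 mg/kg; brain and plasma taken 30, 90, 180 min after dosing and assayed by LC–MS/MS; three-point linear-segment AUCs computed; ratio = AUCbrain divided by AUCplasma.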

[4] = Plasma concentration in Sprague-Dawley rat plasma at 10 mg/kg, iv after 30 mins by LC-MS/MS analysis; assay type: ADME, organism-based
Procedure, shortened: (§2)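 Healthy male Sprague Dawley rats, n = 3 per time point, given 10 mg/kg IV; brain and plasma sampled at 30, 90 and 180 min post dose; drug levels by LC–MS/MS (plasma ng/ml, brain ng/g). AUC summed from straight-line segments joining the three time points.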

[5] = AUC in Sprague-Dawley rat brain at 10 mg/kg, iv after 30 to 180 mins by LC-MS/MS analysis; assay type: ADME, organism-based; procedure, shortened: as §2
[6] = Drug level in Sprague-Dawley rat brain at 10 mg/kg, iv after 30 mins by LC-MS/MS analysis; assay type: ADME, organism-based; details: read-out: Drug uptake; procedure, shortened: as §2
[7] = tested on: U-87MG ATCC; experiment: Induction of DNA alkylation in human U87MG cells assessed as increase in O6-MedG formation at 10 uM after 3 hrs by LC-MS/MS analysis; assay type: cell-based
Procedure, shortened: (§3)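 U87 MG cells incubated with 10 or 100 µM for 3 h at 37 °C, washed, lysed; genomic DNA isopropanol-extracted, hydrolysed 30 min at 37 °C with nuclease P1 and alkaline phosphatase (ammonium acetate/ZnCl2, pH 5.3); [H]O6-MedG internal standard added; O6-MedG peak area by LC–MS/MS.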

[8] = Plasma concentration in Sprague-Dawley rat plasma at 10 mg/kg, iv after 90 mins by LC-MS/MS analysis; assay type: ADME, organism-based; procedure, shortened: as §2
[9] = Ratio of temozolomide AUC to compound AUC for drug level in brain of Sprague-Dawley rat; assay type: ADME; details: in vivo
[10] = Plasma concentration in Sprague-Dawley rat plasma at 10 mg/kg, iv after 180 mins by LC-MS/MS analysis; assay type: ADME, organism-based; procedure, shortened: as §2
[11] = AUC in Sprague-Dawley rat plasma at 10 mg/kg, iv after 30 to 180 mins by LC-MS/MS analysis; assay type: ADME, organism-based; details: in vivo; procedure, shortened: as §2
[12] = Drug level in Sprague-Dawley rat brain at 10 mg/kg, iv after 180 mins by LC-MS/MS analysis; assay type: ADME, organism-based; details: read-out: Drug uptake; procedure, shortened: as §2
[13] = Drug level in Sprague-Dawley rat brain at 10 mg/kg, iv after 90 mins by LC-MS/MS analysis; assay type: ADME, organism-based; details: read-out: Drug uptake; procedure, shortened: as §2
[14] = Drug level in rat brain at 103 umol/kg, iv measured 3 hrs post dose by LC-MS/MS analysis; assay type: ADME, organism-based; details: in vivo
Procedure, shortened: (§4)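 Rats (n = 1 per compound per dose) dosed IV at 10, 20 and 40 mg/kg; brain collected 3 h post dose; brain drug concentration and O6-MedG (peak area) measured by LC–MS/MS.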

[15] = tested on: U-87MG ATCC; experiment: Induction of DNA alkylation in human U87MG cells assessed as increase in O6-MedG formation at 10 to 100 uM after 3 hrs by LC-MS/MS analysis; assay type: cell-based; procedure, shortened: as §3
[16] = tested on: Rattus norvegicus; experiment: Increase in O6-MedG formation in rat brain at 51.5 to 206 umol/kg, iv measured 3 hrs post dose by LC-MS/MS analysis; assay type: functional, organism-based; procedure, shortened: as §4
[17] = tested on: U-87MG ATCC; experiment: Induction of DNA alkylation in human U87MG cells assessed as increase in N7-MedG formation after 3 hrs by LC-MS/MS analysis; assay type: cell-based
[18] = Ratio of AUC in human brain to plasma by reversed-phase HPLC analysis
[19] = Ratio of AUC in brain to plasma of Sprague-Dawley rat administered as single dose
[20] = tested on: U-87MG ATCC; experiment: Antitumor activity against human U87MG cells orthotopically xenografted in Harlan nude mouse brain assessed as increase in mouse survival at 50 umol/kg, iv administered once daily for 5 days; assay type: functional, organism-based
Procedure, shortened: (§5)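 Orthotopic model: one million luciferase-expressing U87 MG cells surgically implanted into brains of female Harlan nude mice; dosing from day 26 (mean tumor 10.1 mm3), IV in 50% PEG400, once daily ×5; vehicle group dosed IV. Tumor volume by MRI, body weight and mortality tracked; survival followed to day 63, log-rank Mantel–Cox test.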

[21] = tested on: U-87MG ATCC; experiment: Antitumor activity against human U87MG cells orthotopically xenografted in Harlan nude mouse brain assessed as induction of slow tumor growth at 50 umol/kg, iv administered once daily for 5 days; assay type: functional, organism-based; procedure, shortened: as §5
[22] = Drug level in rat brain at 106 umol/kg, iv measured 3 hrs post dose by LC-MS/MS analysis; assay type: ADME, organism-based; details: in vivo; procedure, shortened: as §4
[23] = Cytotoxicity against human U87MG cells assessed as inhibition of cell growth at 100 uM after 72 hrs by MTS assay; assay type: functional, U-87MG ATCC; details: U-87 MG, read-out: GI
Procedure, shortened: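 U87 MG cells exposed to 100 µM compound for 72 h; growth read by MTS CellTiter 96 assay; treated-cell mean growth (n = 3) divided by vehicle-treated growth (n = 3, set to 100%); SD of three replicates.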

Nc1[nH]cnc1C(=O)N1CCc2c(n(C3CC3)c3c(Cl)cc(Cl)cc23)C1
Drug uptake [1]: 1% | fraction unbound at 1 h, 10 µM [2]: 0.01

Cn1nnc2c(C(=O)N3CCc4c(n(C5CC5)c5c(Cl)cc(Cl)cc45)C3)ncn2c1=O
Kp [3]: 10.4 | concentration at 0.5 h [4]: 531 ng/mL | AUC [5]: 11200 ng·h/mL | Drug uptake [1]: 3% | concentration at 0.5 h [6]: 4950 ng/g | Activity [7]: Active | concentration at 1.5 h [8]: 438 ng/mL | Ratio AUC [9]: 0.5 | concentration at 3 h [10]: 347 ng/mL | fraction unbound at 1 h, 10 µM [2]: 0.03 | AUC [11]: 1070 ng·h/g | concentration at 3 h [12]: 3570 ng/g | concentration at 1.5 h [13]: 4830 ng/g

Cn1nnc2c(C(N)=O)ncn2c1=O [TEMOZOLOMIDE]
Drug uptake [14]: Active | Kp [3]: 0.34 | concentration at 0.5 h [4]: 12800 ng/mL | Activity [15]: Dose-dependent effect | Activity [16]: Active | Drug uptake [1]: 50% | Activity [17]: Active | concentration at 0.5 h [6]: 4210 ng/g | concentration at 1.5 h [8]: 6480 ng/mL | Kp [18]: 20 | concentration at 3 h [10]: 3100 ng/mL | fraction unbound at 1 h, 10 µM [2]: 0.5 | Kp [19]: 35 | Activity [20]: Active | concentration at 3 h [12]: 912 ng/g | concentration at 1.5 h [13]: 2300 ng/g | Activity [21]: Active

CN1CCc2c(n(CCNC(=O)c3ncn4c(=O)n(C)nnc34)c3ccc(Cl)cc23)C1
Kp [3]: 1.36 | concentration at 0.5 h [4]: 399 ng/mL | AUC [5]: 525 ng·h/mL | Drug uptake [1]: 11% | concentration at 0.5 h [6]: 574 ng/g | concentration at 1.5 h [8]: 123 ng/mL | Ratio AUC [9]: 10.8 | concentration at 3 h [10]: 43.7 ng/mL | fraction unbound at 1 h, 10 µM [2]: 0.11 | AUC [11]: 386 ng·h/g | concentration at 3 h [12]: 47.5 ng/g | concentration at 1.5 h [13]: 162 ng/g

Cc1ccc2c(c1)c1c(n2C)CN(C(=O)c2nc[nH]c2N)CC1
Drug uptake [1]: 1% | fraction unbound at 1 h, 10 µM [2]: 0.01

Cc1ccc2[nH]c3c(c2c1)CN(CCNC(=O)c1ncn2c(=O)n(C)nnc12)CC3
Kp [3]: 0.75 | concentration at 0.5 h [4]: 1090 ng/mL | Activity [15]: Active | AUC [5]: 750 ng·h/mL | concentration at 0.5 h [6]: 1100 ng/g | concentration at 1.5 h [8]: 302 ng/mL | Ratio AUC [9]: 7.5 | concentration at 3 h [10]: 99.2 ng/mL | AUC [11]: 998 ng·h/g | concentration at 3 h [12]: 32.7 ng/g | concentration at 1.5 h [13]: 142 ng/g

Cc1ccc2c(c1)c1c(n2C)CCN(CCNC(=O)c2ncn3c(=O)n(C)nnc23)C1
Kp [3]: 0.82 | concentration at 0.5 h [4]: 3630 ng/mL | Activity [15]: Active | AUC [5]: 4010 ng·h/mL | concentration at 0.5 h [6]: 3150 ng/g | concentration at 1.5 h [8]: 2140 ng/mL | Ratio AUC [9]: 1.4 | concentration at 3 h [10]: 539 ng/mL | AUC [11]: 4890 ng·h/g | concentration at 3 h [12]: 401 ng/g | concentration at 1.5 h [13]: 1700 ng/g

CN1CCc2c(n(CCNC(=O)c3nc[nH]c3N)c3ccc(Cl)cc23)C1
Drug uptake [1]: 7% | fraction unbound at 1 h, 10 µM [2]: 0.07

Cc1ccc2c(c1)c1c(n2CCNC(=O)c2ncn3c(=O)n(C)nnc23)CCN(C)C1
Kp [3]: 0.67 | concentration at 0.5 h [4]: 850 ng/mL | Activity [15]: Active | AUC [5]: 638 ng·h/mL | concentration at 0.5 h [6]: 517 ng/g | concentration at 1.5 h [8]: 387 ng/mL | Ratio AUC [9]: 8.9 | concentration at 3 h [10]: 67.1 ng/mL | AUC [11]: 959 ng·h/g | concentration at 3 h [12]: 101 ng/g | concentration at 1.5 h [13]: 243 ng/g

Cc1ccc2c(c1)c1c(n2C)CN(C(=O)c2ncn3c(=O)n(C)nnc23)CC1
Kp [3]: 3.79 | concentration at 0.5 h [4]: 483 ng/mL | Drug uptake [22]: Active | Activity [15]: Active | AUC [5]: 2470 ng·h/mL | Drug uptake [1]: 2% | concentration at 0.5 h [6]: 2020 ng/g | concentration at 1.5 h [8]: 256 ng/mL | Ratio AUC [9]: 2.3 | concentration at 3 h [10]: 119 ng/mL | fraction unbound at 1 h, 10 µM [2]: 0.02 | AUC [11]: 650 ng·h/g | concentration at 3 h [12]: 372 ng/g | inhibition of growth at 100 µM [23]: 27.3% | concentration at 1.5 h [13]: 945 ng/g

NC(=O)c1[nH]cnc1N
Drug uptake [1]: 48% | fraction unbound at 1 h, 10 µM [2]: 0.48
